Experimental data from ChEMBL document CHEMBL1129731, “The chemistry of pseudomonic acid. 17. Dual-action C-1 oxazole derivatives of pseudomonic acid having an extended spectrum of antibacterial activity” (J Med Chem, 1996).
Values after ≈ are worked out from the molar mass of the structure shown.

What was measured:
[1] = test system: Bacteroides fragilis; test: compound was tested for antibacterial activity Bacteroides fragilis NCTC 10581.; type: functional
[2] = test system: Streptococcus pyogenes; test: compound was tested for antibacterial activity against Streptococcus pyogenes CN10.; type: functional
In short: (§1)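 Broth microdilution in Mueller–Hinton broth supplemented (final) with 5% heat-inactivated horse serum, 0.02 mg/mL hematin and 0.08 mg/mL NAD; inoculum 5 × 10^5 cfu/mL from overnight broth cultures; 37 °C for 18 h; MIC (µg/mL) read as lowest concentration inhibiting growth.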

[3] = test system: Proteus mirabilis; test: compound was tested for antibacterial activity against Pr. mirabilis C889.; type: functional
In short: (§2)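 Broth microdilution in Mueller–Hinton broth; overnight broth cultures added to final 5 × 10^5 cfu/mL; incubated 37 °C, 18 h. MIC (µg/mL) taken as lowest concentration inhibiting growth.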

[4] = test system: Moraxella catarrhalis; test: compound was tested for antibacterial activity against Moraxella catarrhalis 1502.; type: functional; in short: as §1
[5] = target: T1, Isoleucine--tRNA ligase (Staphylococcus aureus, UniProt P41972); test: Inhibitory activity against isoleucyl-tRNA synthetase (IRS) of Staphylococcus aureus; type: functional
T1 sequence (P41972 whole entry): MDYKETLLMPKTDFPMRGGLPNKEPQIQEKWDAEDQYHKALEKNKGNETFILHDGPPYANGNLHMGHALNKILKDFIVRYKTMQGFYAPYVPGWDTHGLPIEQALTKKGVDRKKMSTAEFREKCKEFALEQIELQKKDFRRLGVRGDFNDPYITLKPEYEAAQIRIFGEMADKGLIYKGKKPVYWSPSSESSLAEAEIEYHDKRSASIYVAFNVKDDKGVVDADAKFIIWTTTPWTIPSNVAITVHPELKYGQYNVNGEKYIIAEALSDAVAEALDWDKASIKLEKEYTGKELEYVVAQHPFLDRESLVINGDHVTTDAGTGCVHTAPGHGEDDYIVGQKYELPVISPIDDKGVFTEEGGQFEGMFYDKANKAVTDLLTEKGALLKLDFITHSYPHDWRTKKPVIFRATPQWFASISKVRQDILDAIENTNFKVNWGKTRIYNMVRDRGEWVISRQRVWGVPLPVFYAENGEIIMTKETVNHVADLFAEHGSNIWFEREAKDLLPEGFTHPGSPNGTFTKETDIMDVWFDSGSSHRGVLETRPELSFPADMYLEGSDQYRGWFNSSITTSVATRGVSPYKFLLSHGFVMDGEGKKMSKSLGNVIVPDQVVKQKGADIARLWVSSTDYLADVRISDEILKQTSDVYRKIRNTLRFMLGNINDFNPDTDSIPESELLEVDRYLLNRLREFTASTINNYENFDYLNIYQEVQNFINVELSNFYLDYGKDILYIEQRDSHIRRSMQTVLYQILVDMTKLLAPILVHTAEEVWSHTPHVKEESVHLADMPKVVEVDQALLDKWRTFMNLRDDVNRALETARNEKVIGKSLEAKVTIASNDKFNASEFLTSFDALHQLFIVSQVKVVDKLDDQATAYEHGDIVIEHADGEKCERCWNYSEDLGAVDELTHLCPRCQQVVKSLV

[6] = test system: Staphylococcus aureus; test: compound was tested for antibacterial activity against Staphylococcus aureus F 89.; type: functional; in short: as §2
[7] = test system: Enterobacter cloacae; test: compound was tested for antibacterial activity against Ent. cloacae N1.; type: functional
[8] = test system: Pseudomonas aeruginosa; test: compound was tested for antibacterial activity against Pseudomonas aeruginosa K799 wt.; type: functional; in short: as §2
[9] = test system: Klebsiella pneumoniae; test: compound was tested for antibacterial activity against Klebsiella pneumoniae E70.; type: functional; in short: as §2
[10] = test system: Staphylococcus aureus; test: compound was tested for antibacterial activity against Staphylococcus aureus NCTC 6571.; type: functional; in short: as §2
[11] = test system: Escherichia coli; test: compound was tested for antibacterial activity against Escherichia coli DC2.; type: functional; in short: as §2
[12] = test system: Streptococcus pneumoniae; test: compound was tested for antibacterial activity against Strep. pneumoniae 1761.; type: functional; in short: as §1
[13] = test system: Enterococcus faecalis; test: compound was tested for antibacterial activity against Ent. faecalis I; type: functional; in short: as §2
[14] = test system: Escherichia coli; test: compound was tested for antibacterial activity against Escherichia coli DC0.; type: functional
[15] = test system: Staphylococcus epidermidis; test: compound was tested for antibacterial activity aagainst Staphylococcus epidermidis PHLN 20.; type: functional; in short: as §2
[16] = test system: Haemophilus influenzae; test: compound was tested for antibacterial activity against Haemophilus influenzae Q1.; type: functional; in short: as §1
[17] = test system: Staphylococcus aureus; test: compound was tested for antibacterial activity against Staphylococcus aureus C 37.; type: functional
[18] = test system: Mus musculus; test: Total […] dose against Staphylococcus aureus after sc administration (1+5 hr post infection) to mouse; settings: in vivo
[19] = target: Isoleucine--tRNA ligase, Staphylococcus aureus (UniProt P41972); test: compound was tested for inhibitory activity of isoleucyl-tRNA synthetase (IRS).
[20] = test system: Staphylococcus aureus; test: Minimum inhibitory concentration against Staphylococcus aureus C 7; type: functional; in short: as §2
[21] = test system: Bacteroides fragilis; test: compound was tested for antibacterial activity against Bacteroides fragilis NCTC 10581.; type: functional
[22] = target: T1, Isoleucine--tRNA ligase; test: (§3) Inhibitory activity against isoleucyl-tRNA synthetase (IRS) of Staphylococcus aureus 11481
[23] = target: T1, Isoleucine--tRNA ligase; test: Inhibitory activity against isoleucyl-tRNA synthetase (IRS) of Staphylococcus aureus C 7
[24] = test system: Isoleucine--tRNA ligase (Staphylococcus aureus); test: Inhibitory activity against isoleucyl-tRNA synthetase (IRS) of Staphylococcus aureus NCTC 6571
[25] = test system: Staphylococcus aureus; test: Minimum inhibitory activity against Staphylococcus aureus 11481; type: functional; in short: as §2
[26] = test system: Staphylococcus aureus; test: Minimum inhibitory activity against Staphylococcus aureus NCTC 6571; type: functional; in short: as §2
[27] = target: T1, Isoleucine--tRNA ligase; test: Inhibitory activity against isoleucyl-tRNA synthetase (IRS) of Staphylococcus aureus NCTC 6571
[28] = target: T1, Isoleucine--tRNA ligase; test: as §3; type: functional
[29] = test system: Staphylococcus aureus; test: Minimum inhibitory activity against Staphylococcus aureus C 7; type: functional; in short: as §2

| MIC [1] [µg/mL] | MIC [2] [µg/mL] | MIC [3] [µg/mL] | MIC [4] [µg/mL] | MIC [6] [µg/mL] | MIC [7] [µg/mL] | MIC [8] [µg/mL] | MIC [9] [µg/mL] | MIC [10] [µg/mL] | MIC [11] [µg/mL] | MIC [12] [µg/mL] | MIC [13] [µg/mL] | MIC [14] [µg/mL] | MIC [15] [µg/mL] | MIC [16] [µg/mL] | MIC [17] [µg/mL] | Compound | further results |
| --- | --- | --- | --- | --- | --- | --- | --- | --- | --- | --- | --- | --- | --- | --- | --- | --- | --- |
|  | < 0.06 | > 64 | 0.5 (≈ 0.999 µM) | > 64 |  | > 64 | > 64 | < 0.06 | 0.13 (≈ 0.26 µM) | < 0.06 | 32 (≈ 63.9 µM) |  | 0.125 (≈ 0.25 µM) | < 0.06 |  | C/C(=C\C(=O)OCCCCCCCCC(=O)O)C[C@@H]1OC[C@H](C[C@@H]2O[C@H]2[C@@H](C)[C@H](C)O)[C@@H](O)[C@H]1O [MUPIROCIN] | MIC [20]: > 2050 µg/mL; MIC [21]: > 64 µg/mL; IC50 [22]: 280 nM; IC50 [23]: 39900 nM; IC50 [24]: 0.0008 µg/mL (≈ 0.0016 µM) |
| 2 (≈ 4.04 µM) | < 0.06 | > 64 | < 0.06 | 8 (≈ 16.2 µM) | > 64 | > 64 | > 64 | 0.125 (≈ 0.253 µM) | < 0.06 | < 0.06 | > 64 | > 64 | < 0.06 | < 0.06 | 8 (≈ 16.2 µM) | C/C(=C\c1ncc(-c2ccc([N+](=O)[O-])s2)o1)C[C@@H]1OC[C@H](C[C@@H]2O[C@H]2[C@@H](C)[C@H](C)O)[C@@H](O)[C@H]1O | MIC [25]: 8 µg/mL (≈ 16.2 µM); MIC [26]: 0.13 µg/mL (≈ 0.263 µM); IC50 [27]: 6.67 nM; IC50 [28]: 243 nM; MIC [29]: 32 µg/mL (≈ 64.7 µM) |

More lines, now with the values behind:

| Compound | MIC [1] [µg/mL] | MIC [2] [µg/mL] | MIC [3] [µg/mL] | MIC [4] [µg/mL] | MIC [6] [µg/mL] | MIC [7] [µg/mL] | MIC [8] [µg/mL] | MIC [9] [µg/mL] | MIC [10] [µg/mL] | MIC [11] [µg/mL] | MIC [12] [µg/mL] | MIC [13] [µg/mL] | MIC [14] [µg/mL] | MIC [15] [µg/mL] | MIC [16] [µg/mL] | MIC [17] [µg/mL] | further results |
| --- | --- | --- | --- | --- | --- | --- | --- | --- | --- | --- | --- | --- | --- | --- | --- | --- | --- |
| C/C(=C\c1ncc(-c2ccc([N+](=O)[O-])cc2)o1)C[C@@H]1OC[C@H](C[C@@H]2O[C@H]2[C@@H](C)[C@H](C)O)[C@@H](O)[C@H]1O | > 64 | 0.125 (≈ 0.256 µM) | > 64 | 1 (≈ 2.05 µM) | > 64 | 32 (≈ 65.5 µM) | > 64 | > 64 | 0.125 (≈ 0.256 µM) | < 0.06 | < 0.06 | 32 (≈ 65.5 µM) | 64 (≈ 131 µM) | 0.125 (≈ 0.256 µM) | 0.25 (≈ 0.512 µM) | > 64 | IC50 [5]: 7.98 nM |
| CN[C@H](CC(C)C)C(=O)N[C@H]1C(=O)N[C@@H](CC(N)=O)C(=O)N[C@H]2C(=O)N[C@H]3C(=O)N[C@H](C(=O)N[C@H](C(=O)O)c4cc(O)cc(O)c4-c4cc3ccc4O)[C@H](O)c3ccc(c(Cl)c3)Oc3cc2cc(c3O[C@@H]2O[C@H](CO)[C@@H](O)[C@H](O)[C@H]2O[C@H]2C[C@](C)(N)[C@H](O)[C@H](C)O2)Oc2ccc(cc2Cl)[C@H]1O [VANCOMYCIN] |  |  |  |  |  |  |  |  |  |  |  |  |  |  |  |  | CD50 [18]: 3.8 mg/kg |
| C/C(=C\c1ncc(-c2ncc([N+](=O)[O-])n2C)o1)C[C@@H]1OC[C@H](C[C@@H]2O[C@H]2[C@@H](C)[C@H](C)O)[C@@H](O)[C@H]1O | 0.5 (≈ 1.02 µM) | 0.25 (≈ 0.508 µM) | > 64 | 0.25 (≈ 0.508 µM) | > 64 | > 64 | > 64 | > 64 | 2 (≈ 4.06 µM) | 1 (≈ 2.03 µM) | 0.5 (≈ 1.02 µM) | 64 (≈ 130 µM) | > 64 | < 0.06 | < 0.06 | > 64 | IC50 [19]: 0.0007 µg/mL (≈ 0.00142 µM) |
